Screening data: PubChem, several laboratories
In the library only some 4.2% were active in any assay of this set; here they are far more common.
SENP1 inh: SENP1 (human) catalytic domain inhibition; recombinant SENP1 catalytic domain, CyPet-SUMO1-YPet FRET cleavage; Q9P0U3; inhibition, % at 10 µM; AID 624204; 360,000 tested, 0.21% active;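 active means inhibition at least 30% at 10 µM, raw YFP signal under a set limit, fluorescence ratio 0.5 to 1.5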;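 further: 0% = enzyme with DMSO and 100% = no enzyme wells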
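Test system: human SENP1 catalytic domain; medium: Tris pH 8 buffer plus EDTA, NaCl, BME, BSA, NP40, catalase; incubation: 50 min reaction at room temperature; technique: FRET, CFP and YFP emission; controls: no-enzyme low control and enzyme-plus-DMSO high control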
AHR act: human AHR activation; P35869; AHR-responsive luciferase reporter cells, luminescence; activation, % at 5 µM; 320,000 tested, 2.5% active; in the data active means activation above about 47%;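 further: 0% = vehicle wells and 100% = reference agonist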
GAA850 FXN act: frataxin GAA850 promoter activation; activation, % at 6 µM; 360,000 tested, 0.56% active; AID 540364; HEK293 lucGAA850 FXN promoter luciferase reporter, 24 h; percent of 10 µM SAHA response;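 active means activation above the average of all compounds screened plus 3 SD, cutoff fixed separately per campaign, cut at about 7.5% in these data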;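 further: 0% = DMSO wells and 100% = 10 µM SAHA wells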
HDAC3 inhib: blocks human histone deacetylase 3. 320,000 tested, 0.15% active. O15379. recombinant HDAC3, fluorogenic peptide/trypsin coupled, fluorescence. inhibition, % at 8.3 µM; in the data active means inhibition above about 26%, passing the limit was not always enough
Target sequence (O15379 whole entry, looked up): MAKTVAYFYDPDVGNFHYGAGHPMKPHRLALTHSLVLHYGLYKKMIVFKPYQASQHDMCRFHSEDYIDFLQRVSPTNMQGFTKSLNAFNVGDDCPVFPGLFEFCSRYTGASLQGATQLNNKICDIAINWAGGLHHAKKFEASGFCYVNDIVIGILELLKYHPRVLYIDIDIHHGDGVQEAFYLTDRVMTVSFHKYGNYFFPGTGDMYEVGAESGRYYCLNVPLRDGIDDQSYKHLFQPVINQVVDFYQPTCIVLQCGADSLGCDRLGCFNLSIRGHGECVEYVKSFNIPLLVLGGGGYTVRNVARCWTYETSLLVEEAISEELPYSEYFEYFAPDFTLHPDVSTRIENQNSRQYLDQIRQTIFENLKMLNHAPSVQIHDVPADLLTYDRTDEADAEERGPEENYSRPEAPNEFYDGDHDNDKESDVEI
CTSL1 counter: counter-screen for PFM18AAP inhibitors: inhibitors of F. hepatica cathepsin L1; 300,000 tested, 0.49% active; AID 1906; inhibition, % at 5.96 µM; recombinant F. hepatica cathepsin L1, Z-Leu-Arg-MCA fluorescence;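 active means inhibition above the mean of all tested compounds plus 3 SD, set per screening campaign, cut at about 17% in these data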;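 further: 0% = plate median of test compound wells and 100% = 1 µM Z-Phe-Ala-diazomethylketone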
PfM18AAP inh: blocks P. falciparum M18 aspartyl aminopeptidase. recombinant PfM18AAP, H-Glu-NHMec fluorogenic cleavage. inhibition, % at 7.35 µM. 290,000 tested, 1.2% active. AID 1822;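 active means inhibition above the campaign mean inhibition over all tested compounds plus 3 SD, cut at about 28% in these data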;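 further: 0% = plate median of test compound wells and 100% = 2 mM ZnCl2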
* marks the source's active call; other numbers are inactive results; / = no result given.

SMILES | SENP1 inh | AHR act | GAA850 FXN act | HDAC3 inhib | CTSL1 counter | PfM18AAP inh
COc1ccc(C2Nc3cccc4cccc(c34)N2)cc1 | -14.9 | 29.5 | 5.3 | 0.5 | -3.3 | 4.0
CN1C2=NCCN2C(=O)c2ccccc21 | 2.4 | 52.0* | 3.5 | 1.1 | -4.3 | -7.1
COc1cccc(S(=O)(=O)N(C)C[C@@H]2Oc3cc(Br)ccc3S(=O)(=O)N([C@@H](C)CO)C[C@@H]2C)c1 | 1.3 | / | -1.8 | / | / | /
Cc1oc2c(CN3CCCCC3)c(O)ccc2c(=O)c1-c1ccc(Cl)cc1 | 0.9 | 0.7 | 2.0 | -27.6 | 0.4 | 4.2
CCOC(=O)C1CCCN(C(=O)/C(=C/c2ccco2)NC(=O)c2ccccc2)C1 (stereo unspecified) | -0.8 | 4.7 | 1.5 | 3.1 | -2.6 | 29.9*
COc1ccc(-c2cc(C(=O)Nc3cccnc3)c3ccccc3n2)cc1OC | -3.6 | 66.8* | -2.4 | 4.9 | 0.2 | 6.1
C/C(=N\NC(=O)c1ccccc1O)c1ccc(NC(=O)Cc2ccccc2)cc1 | 1.2 | 52.5* | 6.4 | -2.3 | 2.1 | 17.8
CSc1cccc(NC(=S)NC(=O)CCc2ccccc2)c1 | -0.6 | 54.1* | 1.1 | 3.1 | -1.8 | -4.5
CCn1ncc(C(=O)Nc2ccc(F)cc2)c1C | 1.7 | 59.8* | 4.4 | 5.8 | 2.8 | /
CCCN1C2=NCCN2c2ccccc21 | 2.3 | 2.5 | -0.8 | -8.3 | 0.1 | 4.4
O=C(O)/C=C/c1ccc(O)c(O)c1 | -13.7 | -1.3 | 0.3 | 8.3 | 1.8 | 81.7*
CCOc1ccc(S(=O)(=O)/N=C(/Nc2ccc(C(C)=O)cc2)c2ccccc2)cc1 | 1.3 | 64.7* | 0.3 | 14.7 | / | /
CCc1ccccc1N1CSC2=C(C#N)C(c3cc(OC)c(OC)cc3OC)CC(=O)N2C1 (stereo unspecified) | -58.5 | 0.3 | -2.1 | 9.9 | 16.1 | 37.3*
CCc1ccc(-c2csc3[n+]2CCN3C(C)=O)cc1 | 0.8 | 3.5 | 2.0 | 1.0 | -1.7 | 19.0
COc1ccc(CCNC(=O)c2ccccc2C(=O)NCCc2ccc(OC)c(OC)c2)cc1OC | -1.9 | -6.1 | 3.4 | -3.8 | -3.3 | /
CCOC(=O)[C@]12CCC=C1N(Cc1ccc3c(c1)OCO3)C(=O)[C@H](CC(=O)NCc1ccccc1)C2 | 0.0 | / | / | / | / | /
Cc1nn2c(NCCCn3ccnc3)cc(C(C)C)nc2c1-c1ccccc1 | 0.5 | 47.6* | -1.5 | 2.6 | -0.9 | 10.0
O=C(Nc1ccc2ccccc2c1)c1cccc([N+](=O)[O-])c1 | 0.8 | 67.8* | 0.1 | -2.6 | -5.1 | -0.7
O=C(c1cnn(C(=O)c2cccc(S(=O)(=O)N3CCOCC3)c2)c1)c1ccccc1O | 2.2 | 3.8 | 3.4 | -0.6 | -3.7 | 5.8
COc1ccc(NC(=O)Nc2ccc(C(=O)N3CCOCC3)cc2)cc1OC | -0.9 | 2.5 | 0.3 | 0.5 | -3.1 | -4.7
CC(=O)N1c2ccccc2S(=O)(=O)c2c1ccc1ccccc21 | -0.8 | / | -1.1 | / | / | /
CCCC(=O)Nc1cc(-c2nc3ncccc3o2)ccc1Cl | -1.0 | 75.3* | 0.6 | -2.8 | 0.4 | 2.8
COc1ccc(Nc2nc(C)cc(C)c2C#N)cc1 | 0.5 | 65.4* | 1.7 | -0.4 | -2.7 | 6.0
CCC/C=C/c1ccc(CN2C(C(C)C)C(=O)N(Cc3cn(Cc4ccco4)nn3)CCS2(=O)=O)cc1 (stereo unspecified) | -1.6 | / | 1.4 | / | / | /
CCOc1ccccc1N1CCN(C(=O)NCc2ccc(Cl)cc2)CC1 | 3.1 | 1.9 | 0.3 | -0.9 | 0.5 | -11.7
O=Cc1c(-c2ccccc2)nc2ccccn12 | 2.5 | 89.0* | 3.1 | -0.5 | 5.6 | 6.0
COc1cccc2c(C)cc(N3CCCCCC3)nc12 | 2.6 | 5.4 | 0.6 | -5.8 | -0.6 | -8.8
Cc1cccc(C(C#N)c2nc3ccccc3nc2C(F)(F)F)c1 (stereo unspecified) | 3.5 | 0.7 | 0.7 | 9.8 | 4.2 | -3.9
O=C(/C=C/Nc1ccccc1F)c1cccs1 | -37.4 | 57.1* | 3.4 | 3.6 | -0.2 | 1.4
N=c1n(CCN2CCCCC2)c2ccccc2n1CC(O)c1ccc(Cl)c(Cl)c1 (stereo unspecified) | 1.5 | -1.1 | -7.5 | -6.6 | 2.3 | 13.0
